Data set [1] relates to RAW264.7. The experiment in a line: Cytotoxicity against mouse RAW264.7 cells by MTT assay. It is filed as cell-based. The method, boiled down: (§1)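 Viability of ATCC RAW 264.7 cells, grown in DMEM with 10% FBS and 1% antibiotics at 37 °C under 5% CO₂, read by MTT assay with or without LPS at the compound concentrations used for the PGE₂ assay.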
(In general: Tetrazolium assays rely on reduction of a dye to a coloured formazan, in cell work by metabolically active cells.)

The target of data set [2] is T1, Prostaglandin G/H synthase 2 (Mus musculus) (UniProt Q05769).
T1 sequence (whole entry): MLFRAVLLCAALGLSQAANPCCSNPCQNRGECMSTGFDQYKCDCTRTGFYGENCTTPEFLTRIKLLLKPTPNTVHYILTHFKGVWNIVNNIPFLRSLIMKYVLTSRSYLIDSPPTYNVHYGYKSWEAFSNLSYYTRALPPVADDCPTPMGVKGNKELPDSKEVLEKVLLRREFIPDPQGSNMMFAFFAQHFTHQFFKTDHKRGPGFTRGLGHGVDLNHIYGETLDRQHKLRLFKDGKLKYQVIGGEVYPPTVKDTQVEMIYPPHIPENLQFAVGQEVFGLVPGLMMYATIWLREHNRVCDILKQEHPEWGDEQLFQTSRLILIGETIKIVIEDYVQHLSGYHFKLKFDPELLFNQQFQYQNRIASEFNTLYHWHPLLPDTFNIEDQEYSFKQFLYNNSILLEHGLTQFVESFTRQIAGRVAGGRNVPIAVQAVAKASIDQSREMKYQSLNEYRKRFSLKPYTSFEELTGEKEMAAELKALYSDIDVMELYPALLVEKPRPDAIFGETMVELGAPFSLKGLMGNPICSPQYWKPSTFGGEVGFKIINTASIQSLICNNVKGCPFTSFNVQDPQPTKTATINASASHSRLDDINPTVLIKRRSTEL
The experiment in a line: Inhibition of COX-2-induced PGE2 production in LPS-stimulated mouse Raw 264.7 cells at 10 uM preincubated for 1 hr before LPS challenge measured after 24 hrs by ELISA. The method, boiled down:
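ATCC RAW 264.7 cells in DMEM with 10% FBS and 1% antibiotics, 37 °C, 5% CO₂, seeded at 2 × 10⁵ cells/well. Compound pre-incubated 1 h, then LPS added, 24 h further. PGE₂ in medium measured by ELISA. % inhibition = 100 × [1 − (treated + LPS − basal)/(LPS only − basal)]. Arithmetic means, n = 3.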
A general note: An ELISA detects its analyte on a solid surface through an enzyme-linked reagent.

In data set [3] the test system is RAW264.7. The experiment in a line: Cytotoxicity against LPS-stimulated mouse RAW264.7 cells by MTT assay. Type of data set: cell-based. The method, boiled down:
as §1

Data set [4] is described as follows: Lipophilicity, log P of the compound. Type of data set: physicochemical. Particulars: octanol/water.
Data set [5] can be described thus: Dissociation constant, pKa of the compound. It is filed as physicochemical.
Data set [6] addresses T2, Prostaglandin G/H synthase 2 (Mus musculus, UniProt Q05769).
T2 sequence (Q05769 whole entry): T1 sequence (whole entry)
The experiment in a line: Inhibition of COX-2-induced PGE2 production in LPS-stimulated mouse Raw 264.7 cells preincubated for 1 hr before LPS challenge measured after 24 hrs by ELISA. The method, boiled down:
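RAW 264.7 cells (ATCC), cultured in DMEM with 10% FBS and 1% antibiotics at 37 °C under 5% CO₂, seeded at 2 × 10⁵ cells/well. 1 h compound pre-incubation preceded LPS addition and 24 h incubation. Medium PGE₂ quantified by ELISA; IC₅₀ reported from inhibition relative to basal and LPS-only controls.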

The term inhibition denotes the drop in the measured response relative to a control, in per cent. A high value points to strong suppression. In general, logP refers to the decadic logarithm of the partition coefficient of the neutral form, usually between octanol and water. The low end stands for a more hydrophilic compound, the high end for a more lipophilic compound. A word on the pKa: it is the pH at which an ionisable group is half protonated. Low values mean a group that gives up its proton readily, high ones a group that holds its proton tightly. As usually defined, the IC50 is the concentration at which inhibition is half-maximal. Read a low IC50 as higher potency.

For `CS(=O)(=O)c1ccc(-c2c(Cl)nc(Cl)n2-c2ccc(F)c(F)c2)cc1`, the Activity result in the data set with RAW264.7 [1] and with RAW264.7 [3] was “Non-toxic” each time. Moreover, the inhibition in data set [2] was found to be 81%. Besides, in data set [4], the logP worked out at 4.44.

In the case of `CS(=O)(=O)c1ccc(-c2c(Br)nc(Br)n2-c2ccc(F)cc2F)cc1`, the Activity result in the data set on RAW264.7 [1] and in the data set on RAW264.7 [3] was “Non-toxic” each time. For the same compound, the inhibition in data set [2] was determined as 15%. The compound further gave a logP in data set [4] of 4.64.

Consider `CS(=O)(=O)c1ccc(-c2cncn2-c2ccc(F)c(F)c2)cc1`, for which the Activity entry with RAW264.7 [1] and in the data set on RAW264.7 [3] was “Non-toxic” throughout.

Take `CS(=O)(=O)c1ccc(-c2cnc(I)n2-c2ccc(F)c(F)c2)cc1`: the Activity entry in the data set on RAW264.7 [1] and in the data set on RAW264.7 [3] was “Non-toxic” in each case. In data set [2], this compound gave an inhibition of 90%. In data set [4], this compound gave a logP of 3.88.

`CS(=O)(=O)c1ccc(-c2cnc(Cl)n2-c2ccc(F)cc2F)cc1`: the Activity result with RAW264.7 [1] and in the data set with RAW264.7 [3] was “Non-toxic” each time. This compound showed an inhibition in data set [2] of 42%.

On to `CS(=O)(=O)c1ccc(-c2c(Cl)ncn2-c2ccc(F)c(F)c2)cc1`, for which the Activity entry in the data set with RAW264.7 [1] and in the data set with RAW264.7 [3] was “Non-toxic” each time. For the same compound, in data set [2], the inhibition amounted to 56%.

For the compound `CS(=O)(=O)c1ccc(-c2cnc(Br)n2-c2ccc(F)c(F)c2)cc1`, the Activity result in the data set on RAW264.7 [1] and in the data set with RAW264.7 [3] was “Non-toxic” in each case. In addition, the pKa in data set [5] is 4.05. Moreover, the inhibition in data set [2] worked out at 99%. The midpoint of inhibition in data set [6], the IC50, lay at 0.58 µM. The same compound registered a logP in data set [4] of 3.7.

In the case of `CS(=O)(=O)c1ccc(-c2c(Br)ncn2-c2ccc(F)c(F)c2)cc1`, the Activity entry in the data set with RAW264.7 [1] and in the data set on RAW264.7 [3] was “Non-toxic” each time. In addition, the inhibition in data set [2] was determined as 7%. In data set [4], the logP amounted to 3.72.

Take `CS(=O)(=O)c1ccc(-c2cncn2-c2ccc(F)cc2F)cc1`: the Activity entry in the data set with RAW264.7 [1] and with RAW264.7 [3] was “Non-toxic” each time. This compound also showed an inhibition in data set [2] of 84%. Also, it took 6.52 µM to reach half-maximal inhibition in data set [6] (IC50).

As for `CS(=O)(=O)c1ccc(-c2c(Cl)nc(Cl)n2-c2ccc(F)cc2F)cc1`, the Activity entry in the data set with RAW264.7 [1] and with RAW264.7 [3] was “Non-toxic” throughout. The compound also came in with a pKa in data set [5] of 1.07. In data set [2], the inhibition amounted to 98%. In data set [6], 0.55 µM corresponded to half-maximal inhibition (IC50). In data set [4], the logP came out at 3.64.

Values taken from ChEMBL document CHEMBL2157885, “Synthesis of 1,5-diarylhaloimidazole analogs and their inhibitory activities against PGE₂ production from LPS-treated RAW 264.7 cells” (Bioorg Med Chem, 2012).
